Usually EC50 stands for the concentration needed to bring the measured effect to its halfway point. Low readings indicate greater potency, high ones weaker potency. The Ki is a measure of affinity in units of concentration, obtained from inhibition or displacement. Low values mean a stronger hold on the target, high ones a looser hold on the target. For orientation: inhibition means the drop in the measured response relative to a control, in per cent. High values mean strong suppression, low ones little suppression.

The source made the active and inactive calls. The calls are words filed in the database; no cut-off is given here.

Experiment [1] deals with T1, Transient receptor potential cation channel subfamily V member 1 (Rattus norvegicus, UniProt O35433). Briefly: (§1) In vitro [Ca2+] influx relative to capsaicin by Rat Vanilloid receptor (VR1) expressing CHO cells. It counts as functional, cell-based.
The target of experiment [2] is T1, Transient receptor potential cation channel subfamily V member 1. Description: In vitro binding affinity towards Rat Vanilloid receptor 1 (VR1) by [3H]RTX displacement. In outline: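 Rat VR1 stably expressed in tet-off CHO cells; cells grown without antibiotic for 48 h, trypsin-harvested, pelleted and stored at -20 °C. About 5×10^5 cells incubated with 50-100 pM [3H]RTX plus competitor in DPBS (Ca2+/Mg2+) with 0.25 mg/mL BSA, 60 min at 37 °C. Nonspecific binding taken with 100 nM unlabeled RTX.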

In experiment [3] the target is Transient receptor potential cation channel subfamily V member 1 (Rattus norvegicus) (UniProt O35433). Conditions: CHO.
For experiment [4], the target named is T1, Transient receptor potential cation channel subfamily V member 1. Description: Inhibition of capsaicin-induced [Ca2+] uptake by Rat Vanilloid receptor 1 (VR1) expressing CHO cells. It counts as cell-based.
In experiment [5] the target is Transient receptor potential cation channel subfamily V member 1 (Rattus norvegicus) (UniProt O35433). Description: Inhibition of capsaicin-induced [Ca2+] uptake by Rat Vanilloid receptor 1 (VR1) expressing CHO cells (ineffective). Format: functional, cell-based.
For experiment [6] the target is unchanged. Description: Displacement of [3H]RTX binding to Rat Vanilloid receptor 1 (VR1) at 10 uM. A general note: In a radioligand displacement assay an active substance lowers the binding of a labelled ligand.
Experiment [7] shares this target. The description is as §1. It counts as functional, cell-based. The note with it: concentration not given here.
The target of experiment [8] is T1, Transient receptor potential cation channel subfamily V member 1. Description: In vitro binding to Rat Vanilloid receptor 1 (VR1) expressing CHO cells compared to capsaicin. It counts as cell-based. In outline:
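Tet-off CHO cells stably expressing rat VR1, induced by 48 h culture without tetracycline, harvested with trypsin/EDTA, pelleted and stored at -20 °C. About 5×10^5 cells per tube incubated 60 min at 37 °C with 50-100 pM [3H]RTX, a range of competitor concentrations and 0.25 mg/mL BSA in DPBS with Ca2+/Mg2+. Nonspecific binding measured with 100 nM unlabeled RTX. α-glycoprotein added after incubation, membranes pelleted, scintillation counting. Ki from Hill fit; at least three experiments.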

Sequence of Transient receptor potential cation channel subfamily V member 1 (Rattus norvegicus) (O35433 whole entry): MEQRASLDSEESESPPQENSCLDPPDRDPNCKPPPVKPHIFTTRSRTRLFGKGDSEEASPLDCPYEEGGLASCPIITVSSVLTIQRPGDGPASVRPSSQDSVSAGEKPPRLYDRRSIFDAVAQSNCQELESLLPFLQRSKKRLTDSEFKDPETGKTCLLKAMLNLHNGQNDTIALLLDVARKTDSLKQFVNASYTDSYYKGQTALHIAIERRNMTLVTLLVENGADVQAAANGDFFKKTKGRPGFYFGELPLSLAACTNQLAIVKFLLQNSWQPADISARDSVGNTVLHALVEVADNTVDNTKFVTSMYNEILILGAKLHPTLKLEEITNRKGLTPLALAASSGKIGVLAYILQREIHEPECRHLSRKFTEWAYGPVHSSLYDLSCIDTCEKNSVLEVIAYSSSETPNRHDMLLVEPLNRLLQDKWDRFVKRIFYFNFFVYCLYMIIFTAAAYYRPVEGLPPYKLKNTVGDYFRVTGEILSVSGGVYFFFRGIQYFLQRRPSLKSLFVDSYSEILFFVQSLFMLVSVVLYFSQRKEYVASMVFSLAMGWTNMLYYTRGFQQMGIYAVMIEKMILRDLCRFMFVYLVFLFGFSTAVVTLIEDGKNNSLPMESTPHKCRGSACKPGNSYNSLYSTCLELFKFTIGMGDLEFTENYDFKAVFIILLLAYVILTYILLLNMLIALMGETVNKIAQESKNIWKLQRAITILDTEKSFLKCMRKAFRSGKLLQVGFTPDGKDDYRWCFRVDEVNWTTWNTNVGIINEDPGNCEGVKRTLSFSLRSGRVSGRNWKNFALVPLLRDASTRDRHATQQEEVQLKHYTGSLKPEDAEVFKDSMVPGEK
T1 sequence (O35433 whole entry): as above

`Cc1ccc(CC(CN/C(S)=N/Cc2cccc(NS(C)(=O)=O)c2)COC(=O)C(C)(C)C)cc1C` (stereo unspecified): in experiment [1], the EC50 is 990 nM. Affinity in experiment [2] was put at a Ki of 355 nM.

Regarding `CC(=O)Nc1ccc(CNC(=S)NCC(COC(=O)C(C)(C)C)Cc2ccc(C)c(C)c2)cc1` (stereo unspecified), the EC50 in experiment [1] was found to be 450 nM. In experiment [2], the affinity corresponds to a Ki of 1700 nM.

`Oc1cc2c(cc1O)CN(C(=S)NCCc1ccc(Cl)cc1)CCC2`: the NE entry in experiment [3] is “inactive”.

In the case of `CCCS(=O)(=O)Nc1ccc(C/N=C(\S)NCC(COC(=O)C(C)(C)C)Cc2ccc(C)c(C)c2)cc1` (stereo unspecified), the inhibitory constant (Ki) in experiment [2] came out at 313 nM; in experiment [4] it was 940 nM.

For the compound `COc1cc(CNC(=S)NCC(COC(=O)C(C)(C)C)Cc2ccc(C(C)(C)C)cc2)ccc1O` (stereo unspecified), in experiment [5], the NE result is “inactive”. In experiment [1], this compound registered an EC50 of 2.83 nM.

Take `COc1cc(C/N=C(\S)NCC(COC(=O)c2ccccc2)Cc2ccc(C(C)(C)C)cc2)ccc1NS(C)(=O)=O` (stereo unspecified): in experiment [1], it took 252 nM to reach a half-maximal effect (EC50). In experiment [2], this compound showed a Ki of 77.2 nM.

As for `Cc1ccc(CC(CNC(=S)NCc2ccc(NS(C)(=O)=O)c(F)c2)COC(=O)C(C)(C)C)cc1C` (stereo unspecified), the Ki in experiment [2] came out at 54 nM; in experiment [4] it was 7.8 nM.

`Cc1ccc(CC(CN/C(S)=N/Cc2ccc(NS(=O)(=O)C(F)(F)F)cc2)COC(=O)C(C)(C)C)cc1C` (stereo unspecified): the NE result in experiment [5] was “inactive”. This compound gave an inhibition in experiment [6] of 15.5%.

`COc1cc(CNC(=O)CCCC/C=C/C(C)C)ccc1O`: in experiment [5], the NE entry was “inactive”.

For the compound `Cc1ccc(CC(CN/C(S)=N/Cc2ccc(NS(C)(=O)=O)cc2)COC(=O)C(C)(C)C)cc1C` (stereo unspecified), the inhibition in experiment [7] is 7%.

Compound `Cc1ccc(CC(CN/C(S)=N/Cc2ccc(NS(C)(=O)=O)cc2)COC(=O)c2ccccc2)cc1C` (stereo unspecified) returned a concentration for a half-maximal effect (EC50) in experiment [1] of 1730 nM.

Regarding `COc1cc(C/N=C(\S)NCC(COC(=O)C(C)(C)C)Cc2ccc(C)c(C)c2)ccc1NS(C)(=O)=O` (stereo unspecified), the EC50 in experiment [1] turned out to be 22 nM. In experiment [2], the Ki amounted to 49 nM.

Take `Cc1ccc(CC(CNC(=S)NCc2ccc(NS(C)(=O)=O)cc2)COC(=O)C(C)(C)C)cc1C` (stereo unspecified): the inhibitory constant (Ki) stood at 29.3 nM in experiment [2] and 67 nM in experiment [4].

Consider `CCS(=O)(=O)Nc1ccc(C/N=C(\S)NCC(COC(=O)C(C)(C)C)Cc2ccc(C)c(C)c2)cc1` (stereo unspecified), for which the Ki in experiment [2] was determined as 108 nM; in experiment [4], 309 nM.

In the case of `COc1cc(CNC(=S)NCC(COC(=O)c2ccccc2)Cc2ccc(C)c(C)c2)ccc1NS(C)(=O)=O` (stereo unspecified), the EC50 in experiment [1] stood at 166 nM. Moreover, in experiment [2], the Ki is 148 nM.

In experiment [1], `Cc1ccc(CC(CN/C(S)=N/Cc2ccc(NS(=O)(=O)C(C)C)cc2)COC(=O)C(C)(C)C)cc1C` (stereo unspecified) showed a half-maximal effective concentration (EC50) of 790 nM. Also, in experiment [2], the Ki turned out to be 227 nM.

In the case of `Cc1ccc(CC(CNC(=S)NCc2ccc(NC(=O)C(C)C)cc2)COC(=O)C(C)(C)C)cc1C` (stereo unspecified), the midpoint of the response in experiment [1], the EC50, lay at 1140 nM. This compound came in with an inhibition constant (Ki) in experiment [2] of 2600 nM.

In experiment [8], `C=C(C)[C@]12C[C@@H](C)[C@@]34O[C@](Cc5ccccc5)(O[C@@H]1[C@@H]3C=C(COC(=O)Cc1ccc(O)c(OC)c1)C[C@]1(O)C(=O)C(C)=C[C@@H]41)O2` [RESINIFERATOXIN] registered a Ki of 0.13 nM.

For `Cc1ccc(CC(CNC(=S)NCc2ccc(CNS(C)(=O)=O)cc2)COC(=O)C(C)(C)C)cc1C` (stereo unspecified), the midpoint of the response in experiment [1], the EC50, lay at 1700 nM. Also, the inhibition constant (Ki) in experiment [2] turned out to be 3000 nM.

`CC(C)(C)c1ccc(CC(CNC(=S)NCc2ccc(NS(C)(=O)=O)cc2)COC(=O)c2ccccc2)cc1` (stereo unspecified): it took 2790 nM to reach a half-maximal effect in experiment [1] (EC50). The same compound came in with an inhibitory constant (Ki) in experiment [2] of 239 nM.

As for `CC(C)(C)C(=O)OCC(C/N=C(\S)NCc1ccc(NS(C)(=O)=O)cc1)Cc1ccc(C(C)(C)C)cc1` (stereo unspecified), the Ki in experiment [2] was 64 nM; in experiment [4], 86 nM.

Regarding `Cc1ccc(CC(CN/C(S)=N/Cc2ccc(NS(=O)(=O)c3ccccc3)cc2)COC(=O)C(C)(C)C)cc1C` (stereo unspecified), in experiment [5], the NE entry was “inactive”. The compound also came in with an inhibitory constant (Ki) in experiment [2] of 2500 nM.

With `COc1cc(CNC(=S)NCC(COC(=O)C(C)(C)C)Cc2ccc(C)c(C)c2)ccc1O` (stereo unspecified), in experiment [5], the NE result is “inactive”. A half-maximal effect in experiment [1] (EC50) was put at 1.97 nM.

For the origin of these results see ChEMBL document CHEMBL1145839, “N-(3-acyloxy-2-benzylpropyl)-N'-[4-(methylsulfonylamino)benzyl]thiourea analogues: novel potent and high affinity antagonists and partial antagonists of the vanilloid receptor” (J Med Chem, 2003).
